Bioassay records as filed in PubChem BioAssay.
In the library only some 3.7% were active in any assay of this set; here they are far more common.
OX1R antag-1 = antagonists of human orexin 1 receptor (OX1R) | hit rate 1.8% among 330,000 | OX1R-expressing cells, FRET antagonist read-out | inhibition, % at 6.6 µM; in the data active = inhibition mostly above about 38%, no sharp cut-off; inactive = mostly below about 40%;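 note: 0% = agonist challenge alone and 100% = reference antagonist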
Target sequence (O43613 whole entry, looked up): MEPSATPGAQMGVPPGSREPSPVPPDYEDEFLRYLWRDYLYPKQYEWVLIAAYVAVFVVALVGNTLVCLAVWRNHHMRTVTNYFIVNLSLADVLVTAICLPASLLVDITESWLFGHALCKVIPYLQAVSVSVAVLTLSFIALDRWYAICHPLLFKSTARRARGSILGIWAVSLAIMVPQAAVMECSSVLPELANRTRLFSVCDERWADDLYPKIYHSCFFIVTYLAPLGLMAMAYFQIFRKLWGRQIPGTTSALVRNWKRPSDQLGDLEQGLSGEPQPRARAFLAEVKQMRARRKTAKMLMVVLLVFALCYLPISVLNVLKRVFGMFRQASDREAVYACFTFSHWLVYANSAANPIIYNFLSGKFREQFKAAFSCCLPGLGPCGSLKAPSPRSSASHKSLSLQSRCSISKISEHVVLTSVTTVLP
CHO parental Ca = ATP-evoked calcium signal inhibitors, parental CHO, primary screen, counter-screen for OX1R antagonist project, cell-based, fluorescence, Fluo-8 calcium dye. parental CHO-K1, ATP-induced calcium, Fluo-8 fluorescence. inhibition, % at 5.6 µM. hit rate 0.63% among 330,000. AID 463079, 2010;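 active = inhibition above that plate's mean sample inhibition plus 3 SD, cut at about 26% in these data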;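 note: 0% = ATP-challenged DMSO wells and 100% = DMSO wells without ATP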
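Material – parental CHO cells · Reagent – ATP stimulus · Compound – single nominal dose of 5.6 µM per compound · Detection – Fluo-8 fluorescence · Read-out basis – percent inhibition of calcium signal · Controls – ATP-challenged DMSO wells low, unchallenged DMSO wells high · Repeats – no replicates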
GPR7 antag = GPR7 receptor antagonists, primary screen, cell-based, fluorescence, single concentration. Neuropeptides B/W receptor type 1 (Homo sapiens), P48145. inhibition, % at 4.4 µM. AID 1861, 2009. hit rate 1.1% among 290,000. GPR7-expressing cells, fluorescence antagonist assay; in the data active = inhibition above about 16%, passing the limit was not always enough;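 note: cells stimulated with the agonist NPW; 0% = agonist with vehicle and 100% = vehicle without agonist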
EP2 mod = EP2 receptor modulators, cAMP readout, primary screen, cell-based, HTRF cAMP, PGE2 stimulation; EP2-expressing cells, cAMP HTRF FRET, PGE2 co-stimulation; induction, % at 25 µM; hit rate 0.83% among 260,000; Prostaglandin E2 receptor EP2 subtype (Homo sapiens), P43116;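 active = compounds whose cAMP rise, as percent of the full-agonist control response, exceeds 60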;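 note: rat C6 glioma line stably carrying human EP2 under a CMV promoter; the protocol text gives 20 µM as final concentration; 100% = response of wells given 1 µM PGE2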
PGE2 EP2 inh = human EP2 receptor antagonists, primary screen, TR-FRET cAMP, C6 glioma cells | Prostaglandin E2 receptor EP2 subtype (Homo sapiens), P43116 | C6 glioma cells expressing human EP2; cells stimulated with saturating PGE2 | inhibition, % at 25 µM | hit rate 0.52% among 260,000;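 active = percent inhibition above 40 after rounding to a whole number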;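 note: rat C6 glioma host cells with rolipram phosphodiesterase inhibitor present; the protocol text gives 20 µM as final concentration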
OX1R antag-2 = OX1R (HCRTR1) antagonists, primary screen, fluorescence, CHO/OX1R cells, Fluo-8 calcium, orexin A | inhibition, % at 5 µM | hit rate 0.43% among 330,000 | Orexin/Hypocretin receptor type 1 (Homo sapiens), O43613 | AID 434989, 2010 | Fluo-8 calcium fluorescence;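 active = inhibition above its plate's threshold, mean inhibition of all tested compounds on the plate plus 3 SD, cut at about 37% in these data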;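 note: 0% = orexin A challenge wells and 100% = SB-334867-A antagonist wells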
An asterisk follows results filed as active.

Screening O=C(Cc1cccc2ccccc12)NNC(=O)c1ccc(Br)o1 returned OX1R antag-1 51*, CHO parental Ca -14, GPR7 antag 7 and OX1R antag-2 14.
Screening O=c1oc2cc(O)ccc2cc1-c1ccccc1 returned OX1R antag-1 16, CHO parental Ca -8, GPR7 antag -2 and OX1R antag-2 -8.
`COc1cc(F)cc(C2=CC(=O)C[C@H](c3ccc(F)cc3)C2)c1` gave OX1R antag-1 7, CHO parental Ca -28 and OX1R antag-2 -43.
Screening CC(=O)c1sc(NC(=O)c2cc(-c3ccccc3)nn2-c2ccccc2)nc1C returned OX1R antag-1 66*, CHO parental Ca -18, GPR7 antag 3, EP2 mod 5, PGE2 EP2 inh 4 and OX1R antag-2 -5.
CCCCCc1cc(O)c2c(C)cc(=O)oc2c1 was read as OX1R antag-1 43*, CHO parental Ca 23, GPR7 antag 2, EP2 mod -8, PGE2 EP2 inh 5 and OX1R antag-2 2.
For C/C(=N\NC(=O)C(O)c1ccccc1)c1ccc(Cl)cc1 (stereo unspecified) the results were OX1R antag-1 15, CHO parental Ca -2, GPR7 antag -8 and OX1R antag-2 -2.
CC(=O)Oc1ccc2c(c1)C(=O)c1ccccc1CO2 was read as OX1R antag-1 44, CHO parental Ca -9, GPR7 antag 1, EP2 mod 11, PGE2 EP2 inh 14 and OX1R antag-2 -8.
Screening CC1=CC(C)(C)n2c(O)c(N=N)c3c(C)c(C)cc1c32 returned OX1R antag-1 5, CHO parental Ca -6, GPR7 antag -15, EP2 mod 76*, PGE2 EP2 inh 5 and OX1R antag-2 -27.
FC(F)(F)c1nnc(-c2ccccc2)nc1Sc1ccc(Cl)cc1 was read as OX1R antag-1 8, CHO parental Ca 5, GPR7 antag 6, EP2 mod 42, PGE2 EP2 inh 7 and OX1R antag-2 -3.
`Cc1cccc(Nc2ncnc(N)c2[N+](=O)[O-])n1` gave OX1R antag-1 56*, CHO parental Ca 0, GPR7 antag -4, EP2 mod -12, PGE2 EP2 inh 8 and OX1R antag-2 -12.
Screening COCCCNC(=O)C1CCCN(S(=O)(=O)c2cccc3nsnc23)C1 (stereo unspecified) returned OX1R antag-1 38, CHO parental Ca -12, GPR7 antag -10 and OX1R antag-2 -10.
For CCCCC[C@@H](O)[C@@H]1C(=O)O[C@@H](C)[C@@H](O)C=C/C=C\C=CC=C/C=C(/C)[C@H](O)C[C@H](O)C[C@H](O)C[C@H](O)C[C@H](O)C[C@H](O)C[C@@H]1O the results were EP2 mod 23 and PGE2 EP2 inh 50*.
O=C(CC(C(=O)N1CCc2ccccc21)n1ccnc1)N1CCc2ccccc2C1 (stereo unspecified) was read as OX1R antag-1 -1, CHO parental Ca -22, GPR7 antag -6, EP2 mod 11 and OX1R antag-2 -35.
`O=C(CNCc1ccco1)Nc1ccc(N2CCCCCC2)cc1` gave OX1R antag-1 13, CHO parental Ca -11, GPR7 antag 2, EP2 mod -18, PGE2 EP2 inh 1 and OX1R antag-2 -19.
Screening Cc1cc(C)cc(Nc2ccc([N+](=O)[O-])nc2[N+](=O)[O-])c1 returned OX1R antag-1 61*, CHO parental Ca -11, GPR7 antag -8, EP2 mod -14, PGE2 EP2 inh 12 and OX1R antag-2 -18.
Screening O=C(CN1C2CCCC1CC(NC(=O)C1CCCCC1)C2)Nc1ccccc1C(F)(F)F (stereo unspecified) returned OX1R antag-1 42*, CHO parental Ca -6, GPR7 antag -3 and OX1R antag-2 2.
Screening CCOC(=O)N1CCN(c2cc(=O)n(-c3ccc(Br)cc3)c(=O)[nH]2)CC1 returned OX1R antag-1 3, CHO parental Ca -4, GPR7 antag -6, EP2 mod 17, PGE2 EP2 inh 9 and OX1R antag-2 -12.
Screening COc1ccc(OCC(O)Cn2ccnc2C)cc1 (stereo unspecified) returned OX1R antag-1 7, CHO parental Ca -9, GPR7 antag -8, EP2 mod -6, PGE2 EP2 inh 10 and OX1R antag-2 -3.
Screening CC(=O)N1CCN(c2ccc(Oc3ccc([N+](=O)[O-])c(C(F)(F)F)c3)cc2)CC1 returned OX1R antag-1 51, CHO parental Ca 44*, GPR7 antag 29 and OX1R antag-2 9.
Screening Cc1cc(Cl)ccc1NC(=S)NCc1ccc(F)cc1 returned OX1R antag-1 3, CHO parental Ca 42*, GPR7 antag -15 and OX1R antag-2 35.
`CCCCC#Cc1ccc(C(=O)NNC(=O)Nc2ccccc2)o1` gave OX1R antag-1 5, CHO parental Ca 35*, GPR7 antag 1, EP2 mod -22, PGE2 EP2 inh 15 and OX1R antag-2 -19.
`CN(C)c1ccc2nc3c(=O)[nH]c(=O)nc-3n(CC(O)C(O)C(O)CO)c2c1` (stereo unspecified) gave OX1R antag-1 74*, CHO parental Ca 12, GPR7 antag 4 and OX1R antag-2 16.
Cc1cccc(OCCCn2c(=O)oc3ccccc32)c1 was read as OX1R antag-1 8, CHO parental Ca 6, GPR7 antag -3, EP2 mod 23, PGE2 EP2 inh 4 and OX1R antag-2 -10.
For Cc1ccc(C(=O)Nc2cccc(C(F)(F)F)c2)cc1Nc1cnccn1 the results were OX1R antag-1 34, CHO parental Ca -7, EP2 mod -12, PGE2 EP2 inh 3 and OX1R antag-2 -10.
O=C(Nc1ccccc1C(=O)Nc1nnc(C(F)(F)F)s1)c1ccccc1 was read as OX1R antag-1 72*, CHO parental Ca 59*, GPR7 antag -11, EP2 mod -35, PGE2 EP2 inh 22 and OX1R antag-2 54*.
For CCCCC(=O)Nc1ccc2oc(-c3cccnc3)nc2c1 the results were OX1R antag-1 23, CHO parental Ca -19, GPR7 antag -6, PGE2 EP2 inh 18 and OX1R antag-2 -28.
For COc1cccc(NC(=O)N(Cc2ccco2)C(C)c2cccs2)c1 (stereo unspecified) the results were OX1R antag-1 11, CHO parental Ca -14, GPR7 antag -1, EP2 mod 21, PGE2 EP2 inh 10 and OX1R antag-2 -12.
Screening O=S(=O)(c1ccc(Cl)cc1)N1CCN(C2CCN(Cc3ccccc3)CC2)CC1 returned OX1R antag-1 9, CHO parental Ca -14, GPR7 antag 0, EP2 mod 14, PGE2 EP2 inh 2 and OX1R antag-2 -34.
Cc1cccc(Nc2nc(N)c([N+](=O)[O-])c(NCc3ccco3)n2)c1 was read as OX1R antag-1 37, CHO parental Ca -31, GPR7 antag -23, EP2 mod 62*, PGE2 EP2 inh 2 and OX1R antag-2 -28.
